From ChEMBL document CHEMBL4513216, “Probing the Open Global Health Chemical Diversity Library for Multistage-Active Starting Points for Next-Generation Antimalarials” (ACS Infect Dis, 2020)

Test: Toxicity liver stage against HepG2, at 10uM
Assay type: cell-based
Set-up: test concentration 10 uM, cell line HepG2-A16-CD81EGFP
Conditions: human, HepG2-A16-CD81EGFP cells; read-out: INHIBITION
Summary of the method: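 Uninfected HepG2-A16-CD81EGFP cells, 3 × 10^3 per well, 1536-well, plated on prespotted compound at 10 μM final, parasite-free screening media added to match infected plates; puromycin 10 μM positive, DMSO 0.5% negative; run in parallel with 48 h PbLuc assay at 37 °C, 5% CO2; viability by CellTiter-Glo luminescence, normalized to controls.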

Row | SMILES | cytotoxicity at 10 µM
1 | CCn1c(=O)nc(N)c2c(-c3ccc(OC)cc3)csc21 | -32.8%
2 | Cc1oncc1C(=O)N1CCC2(C1)CN(c1cccnc1)C(=O)CN2C (centres undefined) | -5.26%
3 | Cc1ccc(-c2noc(C3CCN3C(=O)c3ccn(C)n3)n2)s1 (centres undefined) | 3.56%
4 | CN1C[C@@H](C(=O)NC2CCCC2)[C@@]2(COc3ccc(F)cc3C2=O)C1 | 2.1%
5 | CCN1CCC(N2CCC(c3nc(C)cc(C)n3)C2)CC1 (centres undefined) | 5.15%
6 | CC(=O)N1CCC(c2cncc(N3CCC(O)C3)n2)CC1 (centres undefined) | 5.57%
7 | CN(C)S(=O)(=O)N1CCCC(C)(c2ncc(C(N)=O)s2)C1 (centres undefined) | -2.36%
8 | Cn1cc(CN2CCOC(c3cccc(-c4cccc(F)c4)n3)C2)cn1 (centres undefined) | -11.1%
9 | Oc1cc(-c2cccs2)nc(C2CCCN(CC3=CCCOC3)C2)n1 (centres undefined) | -5.56%
10 | CC(C)c1n[nH]c(C2CN(Cc3ncc[nH]3)CCO2)n1 (centres undefined) | 1.95%
11 | Cc1noc(C)c1CN(C)C(=O)NCCOc1ccc(F)cc1F | -0.0414%
12 | COCCNC(=O)CN(C)CCn1nc2ccccn2c1=O | -156%
13 | CC(c1nc(C(C)(C)C)no1)N1CCN(c2ccc(C#N)cn2)CC1 (centres undefined) | 3.84%
14 | O=C(NCCCc1nc(=O)[nH][nH]1)Nc1ccc(Cl)cc1 | -54.9%
15 | COCCC(=O)Nc1nccn1Cc1ccc(Br)cc1 | -47.2%
16 | Cc1ccc(C(=O)N(C)CCNS(C)(=O)=O)cc1Br | -45.8%
17 | O=C(O)CCc1cn(C2CCN(c3ncccc3Cl)CC2)nn1 | -49.3%
18 | Cc1ccc(CN2CCCC(c3nnc(CN4CCCCC4)n3C)C2)s1 (centres undefined) | -2.46%
19 | Cc1oc(-c2ccoc2)nc1CN1CCCCC1CCn1cccn1 (centres undefined) | -3.65%
20 | CCC[C@H]1CN(S(C)(=O)=O)C[C@@H]1NC(=O)c1ccc(COC)cc1 | 1.1%
21 | CCNC(=O)[C@@H]1C[C@@H](N)CN1Cc1ccc(-c2ccccc2C#N)o1 | -50.1%
22 | CC(C)c1nnc(CN2CCCC3(CC2)CN(C)C(=O)O3)o1 (centres undefined) | -1.52%

Row | SMILES | cytotoxicity at 10 µM
23 | Cc1cc(-c2cc(C3CCOC3)c(C#N)c(N)n2)ccc1Cl (centres undefined) | -0.611%
24 | CN(C)Cc1nnc(C2CCCN(c3ncccc3F)C2)n1C (centres undefined) | 7.36%
25 | CC(C)=CCN1CCN(Cc2nccn2C)[C@H]2CS(=O)(=O)C[C@H]21 | -2.76%
26 | COCCOC1CCN(C(C(=O)O)c2ccc(F)c(Cl)c2)CC1 (centres undefined) | 9.84%
27 | COc1ccc([C@@H]2CN(Cc3cccnc3N)C[C@H]2NC(C)=O)cc1 | 0.0652%
28 | Cc1ccc(C(=O)N2CCCC(n3cccn3)C2)cc1S(C)(=O)=O (centres undefined) | -4.63%
29 | Cc1ccccc1C(=O)NCc1ccnc(N(C)C)c1 | -8.84%
30 | CN(Cc1coc(-c2ccccc2)n1)C1CCCN(c2cccnn2)C1 (centres undefined) | -14%
31 | CCc1cnc(CNc2ccc(C(=O)N3CCCC(C)C3)cc2C)o1 (centres undefined) | -3.58%
32 | Cc1noc(CN2CCN(Cc3cccs3)CC2)n1 | -6.23%
33 | COc1cc(CN(C(=O)Nc2cccnc2OC)C2CC2)ccc1O | -2.14%
34 | COCc1nc(C(=O)N2CCCCC2Cn2cccn2)cs1 (centres undefined) | -19.1%
35 | Cc1[nH]ncc1C(=O)N1CCCC(c2cc(C(F)(F)F)[nH]n2)C1 (centres undefined) | -7.2%
36 | Cn1cnc(S(=O)(=O)NCCCN2CCCCCC2)c1Cl | -9.53%
37 | CN1CCOC(CNC(=O)Cc2ccccc2F)C1 (centres undefined) | -3.87%
38 | CS(=O)(=O)c1ccc(NC(=O)NCc2ccc3c(c2)CCC3)cn1 | -4.92%
39 | CC(C)(C)c1n[nH]c(C2CN(C(=O)CCc3cscn3)CCO2)n1 (centres undefined) | -17.3%
40 | CC1CCCCN1C(=O)CN1CCN(c2ccc3nncn3n2)CC1 (centres undefined) | 1.48%
41 | CCN(CC)C(=O)CN1CCc2nc(C3CCNCC3)nc(NC)c2C1 | -5.46%
42 | COc1ccc(-c2cc(C3CCNCC3)ccn2)cc1 | 0.288%
43 | Cc1ccc(CN2CC[C@H]3OCC[C@@H](C(=O)NC4CC4)[C@@H]3C2)o1 | 5.81%
44 | CNC(=O)[C@@]12CCO[C@@H]1CCN(S(=O)(=O)c1cccnc1)C2 | -3.3%
